According to ChEMBL document CHEMBL4229462, “Design and synthesis of novel anti-hyperalgesic agents based on 6-prenylnaringenin as the T-type calcium channel blockers” (Bioorg Med Chem, 2018):
Calls of active or inactive are those of the source.

Columns and labels:
[1] = target: T1, Voltage-dependent T-type calcium channel subunit alpha-1H (Homo sapiens, UniProt O95180); test: Inhibition of human CaV3.2 expressed in HEK293 cells assessed as suppression of T-current amplitude by measuring remaining activity at 3 uM after 10 mins by whole cell patch clamp method relative to control; assay type: cell-based
Outline: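 HEK293 cells stably expressing human Cav3.2 were recorded by whole-cell patch clamp, holding at −90 mV with a 30 mV test pulse evoking Ba²⁺ currents. Remaining T-current after 3 μM compound is given as % of control; some entries were measured at 1 μM.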

[2] = target: T1, Voltage-dependent T-type calcium channel subunit alpha-1H; test: Inhibition of human CaV3.2 expressed in HEK293 cells assessed as suppression of T-current amplitude after 10 mins by whole cell patch clamp method; assay type: cell-based
Outline: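 Whole-cell patch clamp was done on HEK293 cells stably expressing human Cav3.2. Membrane was held at −90 mV and Ba²⁺ currents were evoked by a 30 mV test pulse. IC50 was derived from T-current suppression.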

[3] = target: Voltage-dependent T-type calcium channel subunit alpha-1G (Homo sapiens, UniProt O43497); test: Inhibition of human CaV3.1 expressed in HEK293 cells assessed as suppression of T-current after 10 mins by whole cell patch clamp method; assay type: cell-based
Mus musculus [4] = test: Antihyperalgesic activity in ddY mouse assessed as suppression of partial sciatic nerve ligation-induced mechanical allodynia at 10 mg/kg, ip administered 7 days by Von Frey test; assay type: functional, organism-based
Outline: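 Male ddY mice (18–25 g) had the right sciatic nerve partially ligated under isoflurane and were tested one week later. Dosing was i.p. as a suspension in 0.5% carboxymethyl cellulose sodium, with vehicle-treated sham and PSNL groups. Ipsilateral hindpaw threshold was measured by von Frey up-down method before ligation and 0–90 min after injection. Data are mean with S.E.M. (5–11 mice), analysed non-parametrically.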

[5] = Inhibition of T-type calcium channel in human Jurkat cells assessed as suppression of thapsigargin-induced intracellular calcium flux after 1 hr by indo-1 dye-based spectrofluorometric method; assay type: cell-based
Mus musculus [6] = test: Antihyperalgesic activity in ddY mouse assessed as suppression of partial sciatic nerve ligation-induced mechanical allodynia at 20 mg/kg, ip administered 7 days by Von Frey test; assay type: functional, organism-based
Outline: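 Male ddY mice (18–25 g) had the right sciatic nerve partially ligated under isoflurane and were tested 7 days later. Compound was suspended in 0.5% CMC-Na and given i.p. Ipsilateral hindpaw threshold was measured by von Frey up-down method before ligation and over 0–90 min post-dose. Data are mean ± S.E.M. (5–11 mice) with non-parametric statistics.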

[7] = Inhibition of T-type calcium channel (unknown origin); design: species or system Homo sapiens

T1 sequence (O95180 whole entry): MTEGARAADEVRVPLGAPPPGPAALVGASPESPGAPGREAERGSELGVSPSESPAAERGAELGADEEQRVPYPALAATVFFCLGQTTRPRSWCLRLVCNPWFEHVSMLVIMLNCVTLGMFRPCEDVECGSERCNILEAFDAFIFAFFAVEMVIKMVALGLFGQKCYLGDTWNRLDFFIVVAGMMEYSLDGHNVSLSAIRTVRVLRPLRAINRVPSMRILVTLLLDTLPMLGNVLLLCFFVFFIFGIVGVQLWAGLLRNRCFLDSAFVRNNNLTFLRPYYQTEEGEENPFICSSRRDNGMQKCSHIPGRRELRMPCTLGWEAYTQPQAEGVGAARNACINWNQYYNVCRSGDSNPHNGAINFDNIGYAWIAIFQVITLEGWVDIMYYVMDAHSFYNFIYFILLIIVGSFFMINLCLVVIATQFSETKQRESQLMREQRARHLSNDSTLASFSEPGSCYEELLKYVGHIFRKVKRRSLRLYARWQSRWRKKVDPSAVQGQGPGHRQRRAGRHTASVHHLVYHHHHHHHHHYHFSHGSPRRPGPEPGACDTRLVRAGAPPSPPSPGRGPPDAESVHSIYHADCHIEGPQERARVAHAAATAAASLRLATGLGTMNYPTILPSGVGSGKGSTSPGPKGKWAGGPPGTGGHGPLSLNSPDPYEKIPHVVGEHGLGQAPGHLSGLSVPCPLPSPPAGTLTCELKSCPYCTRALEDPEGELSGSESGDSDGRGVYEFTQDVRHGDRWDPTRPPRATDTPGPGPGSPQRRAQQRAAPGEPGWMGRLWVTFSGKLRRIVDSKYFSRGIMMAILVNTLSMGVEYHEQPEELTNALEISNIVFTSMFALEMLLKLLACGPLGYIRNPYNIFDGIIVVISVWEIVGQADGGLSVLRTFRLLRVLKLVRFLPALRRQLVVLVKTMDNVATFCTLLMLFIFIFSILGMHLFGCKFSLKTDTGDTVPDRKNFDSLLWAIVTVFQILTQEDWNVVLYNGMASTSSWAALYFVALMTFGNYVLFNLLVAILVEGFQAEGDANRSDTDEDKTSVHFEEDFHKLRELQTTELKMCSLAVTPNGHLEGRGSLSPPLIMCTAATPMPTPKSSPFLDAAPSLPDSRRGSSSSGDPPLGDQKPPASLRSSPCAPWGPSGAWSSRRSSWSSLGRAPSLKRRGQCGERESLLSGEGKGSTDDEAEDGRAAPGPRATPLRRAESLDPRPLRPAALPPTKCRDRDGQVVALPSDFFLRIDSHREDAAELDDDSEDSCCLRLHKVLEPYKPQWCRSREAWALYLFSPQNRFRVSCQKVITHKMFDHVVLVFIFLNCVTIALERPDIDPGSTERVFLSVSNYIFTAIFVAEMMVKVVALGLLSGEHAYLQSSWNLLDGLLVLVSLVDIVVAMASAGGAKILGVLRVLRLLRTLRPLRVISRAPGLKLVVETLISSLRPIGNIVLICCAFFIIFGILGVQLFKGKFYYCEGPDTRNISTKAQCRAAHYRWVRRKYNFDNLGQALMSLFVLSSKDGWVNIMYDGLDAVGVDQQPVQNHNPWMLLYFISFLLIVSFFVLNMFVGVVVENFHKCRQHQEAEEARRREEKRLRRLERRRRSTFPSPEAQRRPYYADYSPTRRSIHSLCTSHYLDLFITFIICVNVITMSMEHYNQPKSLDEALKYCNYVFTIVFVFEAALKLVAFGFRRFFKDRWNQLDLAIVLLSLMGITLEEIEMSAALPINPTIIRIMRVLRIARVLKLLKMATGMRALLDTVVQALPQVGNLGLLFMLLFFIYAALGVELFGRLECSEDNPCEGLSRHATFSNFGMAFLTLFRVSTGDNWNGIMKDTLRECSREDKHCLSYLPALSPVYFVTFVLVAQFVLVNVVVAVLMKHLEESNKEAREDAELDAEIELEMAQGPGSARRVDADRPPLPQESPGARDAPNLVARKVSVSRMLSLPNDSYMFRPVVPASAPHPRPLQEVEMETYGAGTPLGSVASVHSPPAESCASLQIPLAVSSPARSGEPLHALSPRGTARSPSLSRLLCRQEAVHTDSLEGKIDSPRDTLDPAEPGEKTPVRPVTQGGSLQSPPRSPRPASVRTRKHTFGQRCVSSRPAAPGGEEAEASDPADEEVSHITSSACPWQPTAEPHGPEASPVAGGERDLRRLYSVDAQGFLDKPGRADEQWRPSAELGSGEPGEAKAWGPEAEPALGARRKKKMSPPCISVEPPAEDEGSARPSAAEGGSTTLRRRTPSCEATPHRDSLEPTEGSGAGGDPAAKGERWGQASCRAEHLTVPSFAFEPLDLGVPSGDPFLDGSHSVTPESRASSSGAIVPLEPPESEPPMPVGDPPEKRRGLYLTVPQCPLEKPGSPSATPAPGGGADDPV
Voltage-dependent T-type calcium channel subunit alpha-1G, sequence (O43497 whole entry): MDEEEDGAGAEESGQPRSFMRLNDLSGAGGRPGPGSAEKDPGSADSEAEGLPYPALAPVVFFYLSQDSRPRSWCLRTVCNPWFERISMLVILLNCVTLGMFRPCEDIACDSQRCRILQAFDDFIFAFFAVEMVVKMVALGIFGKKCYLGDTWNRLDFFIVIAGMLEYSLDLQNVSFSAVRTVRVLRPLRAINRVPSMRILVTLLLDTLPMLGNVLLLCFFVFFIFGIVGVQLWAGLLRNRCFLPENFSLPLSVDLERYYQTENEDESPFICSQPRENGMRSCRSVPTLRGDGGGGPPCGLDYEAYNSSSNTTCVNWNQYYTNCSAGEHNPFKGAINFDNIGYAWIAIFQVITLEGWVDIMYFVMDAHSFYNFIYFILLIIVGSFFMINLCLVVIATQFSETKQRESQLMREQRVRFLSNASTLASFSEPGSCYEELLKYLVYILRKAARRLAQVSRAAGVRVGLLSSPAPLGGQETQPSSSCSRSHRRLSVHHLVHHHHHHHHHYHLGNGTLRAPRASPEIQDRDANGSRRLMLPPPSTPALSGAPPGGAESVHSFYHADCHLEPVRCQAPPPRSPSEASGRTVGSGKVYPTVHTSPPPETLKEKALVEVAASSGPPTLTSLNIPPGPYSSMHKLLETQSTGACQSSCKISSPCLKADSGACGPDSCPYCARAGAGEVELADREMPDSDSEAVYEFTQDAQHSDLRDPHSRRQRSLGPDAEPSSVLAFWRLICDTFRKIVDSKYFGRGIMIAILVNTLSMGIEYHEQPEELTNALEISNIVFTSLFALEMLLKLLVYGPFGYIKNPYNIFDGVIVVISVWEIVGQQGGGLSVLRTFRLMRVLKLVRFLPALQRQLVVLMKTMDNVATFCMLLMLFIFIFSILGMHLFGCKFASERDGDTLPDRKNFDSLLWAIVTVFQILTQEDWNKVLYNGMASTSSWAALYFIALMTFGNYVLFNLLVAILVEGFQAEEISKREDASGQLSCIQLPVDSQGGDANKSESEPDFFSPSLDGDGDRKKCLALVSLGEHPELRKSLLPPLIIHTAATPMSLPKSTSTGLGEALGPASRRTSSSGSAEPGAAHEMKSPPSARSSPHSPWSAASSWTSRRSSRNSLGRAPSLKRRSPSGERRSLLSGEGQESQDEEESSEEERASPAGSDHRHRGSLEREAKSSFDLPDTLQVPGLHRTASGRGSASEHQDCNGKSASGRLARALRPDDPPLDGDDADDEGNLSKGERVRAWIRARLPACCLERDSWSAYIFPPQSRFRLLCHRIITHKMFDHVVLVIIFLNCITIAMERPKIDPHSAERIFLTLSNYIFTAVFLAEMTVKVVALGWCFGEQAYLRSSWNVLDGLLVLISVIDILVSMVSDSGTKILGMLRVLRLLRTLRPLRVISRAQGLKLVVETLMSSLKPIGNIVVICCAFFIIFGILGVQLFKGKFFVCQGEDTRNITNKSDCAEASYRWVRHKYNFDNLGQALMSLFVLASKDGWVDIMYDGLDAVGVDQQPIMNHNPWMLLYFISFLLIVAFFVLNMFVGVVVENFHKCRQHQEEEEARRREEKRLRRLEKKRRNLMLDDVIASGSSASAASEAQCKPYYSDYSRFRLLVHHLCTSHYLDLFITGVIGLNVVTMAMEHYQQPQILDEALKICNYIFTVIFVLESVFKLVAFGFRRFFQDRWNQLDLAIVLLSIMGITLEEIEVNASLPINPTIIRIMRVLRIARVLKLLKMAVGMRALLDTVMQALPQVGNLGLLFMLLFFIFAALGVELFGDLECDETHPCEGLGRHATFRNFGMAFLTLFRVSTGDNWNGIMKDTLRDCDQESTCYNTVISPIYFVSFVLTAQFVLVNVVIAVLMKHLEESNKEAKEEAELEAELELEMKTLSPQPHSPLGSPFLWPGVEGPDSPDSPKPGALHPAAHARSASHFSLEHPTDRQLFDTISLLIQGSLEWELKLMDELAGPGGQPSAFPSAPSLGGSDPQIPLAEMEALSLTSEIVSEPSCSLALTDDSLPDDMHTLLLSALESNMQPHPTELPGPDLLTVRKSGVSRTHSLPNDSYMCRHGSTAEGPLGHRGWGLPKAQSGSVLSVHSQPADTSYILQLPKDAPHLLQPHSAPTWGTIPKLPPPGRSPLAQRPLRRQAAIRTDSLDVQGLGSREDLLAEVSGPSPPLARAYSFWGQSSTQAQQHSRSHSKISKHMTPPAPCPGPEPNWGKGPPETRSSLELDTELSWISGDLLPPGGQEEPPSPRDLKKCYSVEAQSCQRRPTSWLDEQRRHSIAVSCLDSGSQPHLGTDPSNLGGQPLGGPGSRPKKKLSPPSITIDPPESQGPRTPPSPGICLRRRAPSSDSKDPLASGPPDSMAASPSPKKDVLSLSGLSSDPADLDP

## CCOc1ccc(C2CC(=O)c3c(ccc(CC=C(CC)CC)c3O)O2)cc1 (configuration not stated)
[1]
  Activity: 57.8%

## CC(C)=CCc1c(O)cc(O)c2c1O[C@H](c1ccc(O)cc1)CC2=O
[2]
  IC50: 1000 nM
[3]
  IC50: 1000 nM

## CC(C)=CCc1ccc2c(c1O)C(=O)CC(c1ccccc1O)O2 (configuration not stated)
[1]
  Activity: 3.77%
[2]
  IC50: 1250 nM

## COc1ccc(C2CC(=O)c3c(cc(O)c(CC=C(C)C)c3O)O2)cc1 (configuration not stated)
[1]
  Activity: 47.6%

## C=CCc1ccc2c(c1O)C(=O)CC(c1ccc(OC)cc1)O2 (configuration not stated)
[1]
  Activity: 59%

## CC(C)=CCc1c(O)cc2c(c1O)C(=O)CC(c1ccccc1O)O2 (configuration not stated)
[1]
  Activity: 2.04%
[2]
  IC50: 640 nM

## CC(C)=CCc1c(O)cc2c(c1O)C(=O)CC(c1ccc(O)cc1)O2 (racemic)
[1]
  Activity: 12.8%
[2]
  IC50: 1000 nM
Mus musculus [4]
  Activity: inactive
[3]
  IC50: 1000 nM

## CC(C)=CCc1ccc2c(c1O)C(=O)CC(c1ccc(Cl)cc1)O2 (configuration not stated)
[1]
  Activity: 78.5%

## C=CCc1c(O)cc2c(c1O)C(=O)CC(c1cc(O)cc(O)c1)O2 (configuration not stated)
[1]
  Activity: 74.8%

## CC(C)=CCc1c(O)cc2c(c1O)C(=O)CC(c1ccccc1)O2 (configuration not stated)
[1]
  Activity: 72.6%

## CC(C)=CCc1c(O)cc2c(c1O)C(=O)CC(c1cccc(O)c1O)O2 (configuration not stated)
[1]
  Activity: 67.1%

## C=CCc1c(O)cc2c(c1O)C(=O)CC(c1ccc(O)c(O)c1)O2 (configuration not stated)
[1]
  Activity: 86.7%

## C=CCc1c(O)cc2c(c1O)C(=O)CC(c1ccccc1O)O2 (configuration not stated)
[1]
  Activity: 63%

## C=CCc1ccc2c(c1O)C(=O)CC(c1ccc(OCC)cc1)O2 (configuration not stated)
[1]
  Activity: 65.2%

## C=CCc1c(O)cc2c(c1O)C(=O)CC(c1cccc(O)c1O)O2 (configuration not stated)
[1]
  Activity: 83.8%

## CC(C)CCc1c(O)cc2c(c1O)C(=O)CC(c1ccc(O)cc1)O2 (configuration not stated)
[1]
  Activity: 1.69%
[2]
  IC50: 480 nM

## C=CCc1c(O)cc2c(c1O)C(=O)CC(c1ccc(OC)cc1)O2 (configuration not stated)
[1]
  Activity: 50.8%

## CC(C)=CCc1c(O)cc2c(c1O)C(=O)CC(c1ccc(O)c(O)c1)O2 (configuration not stated)
[1]
  Activity: 14.7%

## C=CCc1ccc2c(c1O)C(=O)CC(c1ccccc1)O2 (configuration not stated)
[1]
  Activity: 90.1%

## CC(C)=CCc1ccc2c(c1O)C(=O)CC(c1ccc(C)cc1)O2 (configuration not stated)
[1]
  Activity: 103%

## C=CCc1c(O)cc2c(c1O)C(=O)CC(c1cccc(O)c1)O2 (configuration not stated)
[1]
  Activity: 76.8%

## CC(C)=CCc1c(O)cc2c(c1O)C(=O)CC(c1ccc(Cl)cc1)O2 (configuration not stated)
[1]
  Activity: 59.7%

## C=C(C)[C@H](CC=C(C)C)Cc1c(O)cc(O)c2c1O[C@H](c1ccc(O)cc1O)CC2=O [SOPHORAFLAVANONE G]
[2]
  IC50: 1000 nM
[3]
  IC50: 1000 nM

## COCC(=O)O[C@]1(CCN(C)CCCc2nc3ccccc3[nH]2)CCc2cc(F)ccc2[C@@H]1C(C)C [MIBEFRADIL]
[5]
  IC50: 1000 nM

## CCC(=CCc1c(O)cc2c(c1O)C(=O)CC(c1ccccc1O)O2)CC (configuration not stated)
[1]
  Activity: 0.33%
[2]
  IC50: 390 nM
Mus musculus [4]
  Activity: Active
Mus musculus [6]
  Activity: Active

## CC(C)=CCc1c(O)cc2c(c1O)C(=O)CC(c1cc(O)cc(O)c1)O2 (configuration not stated)
[1]
  Activity: 80.9%

## O=C1CC(c2ccc(O)cc2)Oc2cc(O)c(CCC3CCCC3)c(O)c21 (configuration not stated)
[1]
  Activity: 5.42%
[2]
  IC50: 500 nM

## C=CCc1ccc2c(c1O)C(=O)CC(c1ccc(C)cc1)O2 (configuration not stated)
[1]
  Activity: 72.7%

## CCC1(C)CC(=O)NC1=O (configuration not stated) [ETHOSUXIMIDE]
[7]
  IC50: 600 µM

## C=CCc1ccc2c(c1O)C(=O)CC(c1ccc(Cl)cc1)O2 (configuration not stated)
[1]
  Activity: 35.9%

## C=CCc1c(O)cc2c(c1O)C(=O)CC(c1ccc(Cl)cc1)O2 (configuration not stated)
[1]
  Activity: 51.9%

## CCCC(=CCc1c(O)cc2c(c1O)C(=O)CC(c1ccc(O)cc1)O2)CCC (configuration not stated)
[1]
  Activity: 36.8%

## C=CCc1c(O)cc2c(c1O)C(=O)CC(c1ccccc1)O2 (configuration not stated)
[1]
  Activity: 70.1%

## C=CCc1ccc2c(c1O)C(=O)CC(c1ccccc1O)O2 (configuration not stated)
[1]
  Activity: 32%

## CCC(=CCc1c(O)cc2c(c1O)C(=O)CC(c1ccc(O)cc1)O2)CC (configuration not stated)
[1]
  Activity: 22.2%
[2]
  IC50: 260 nM

## CC(C)=CCc1ccc2c(c1O)C(=O)CC(c1ccccc1)O2 (configuration not stated)
[1]
  Activity: 100%

## CC(C)=CCc1c(O)cc2c(c1O)C(=O)CC(c1c(O)cccc1O)O2 (configuration not stated)
[1]
  Activity: 10.3%

## COc1ccc(C2CC(=O)c3c(ccc(CC=C(C)C)c3O)O2)cc1 (configuration not stated)
[1]
  Activity: 81.9%

## CC(C)=CCc1c(O)cc2c(c1O)C(=O)CC(c1cccc(O)c1)O2 (configuration not stated)
[1]
  Activity: 2.09%
[2]
  IC50: 1020 nM

## O=C1CC(c2ccc(O)cc2)Oc2cc(O)c(CC=C3CCCC3)c(O)c21 (configuration not stated)
[1]
  Activity: 1.44%
[2]
  IC50: 460 nM

## CCC(=CCc1ccc2c(c1O)C(=O)CC(c1ccccc1O)O2)CC (configuration not stated)
[1]
  Activity: 16.1%

## CCC(CC)CCc1c(O)cc2c(c1O)C(=O)CC(c1ccc(O)cc1)O2 (configuration not stated)
[1]
  Activity: 10.1%
